For assay [1], the system named is Vero. Put plainly: Antiherpes activity was measured in a plaque reduction assay in Vero cells, against HSV-1 strain KOS. The format is functional. The conditions noted are these: Chlorocebus sabaeus, read-out: ID50 (the source's name). Summed up:
(§1)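 Confluent Vero monolayers infected with 30–40 PFU of HSV-1 (KOS) or HSV-2 (186). After 1 h adsorption at 37 °C, overlaid with maintenance medium containing 0.75% carboxymethylcellulose plus a range of compound concentrations. Incubated 2 further days at 37 °C, then fixed and stained and plaques counted. ID50 is the concentration giving 50% inhibition of plaque formation.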
On the technique in general: Plaque reduction counts the foci of infection that form in a cell layer.

The test system of assay [2] is Vero. Nature of the assay: Cytotoxic effect on Vero cells was determined in mock infected cell monolayers incubated with the compound for 48 hr at 37 degree celsius. The assay is classed as functional, Chlorocebus sabaeus. The gist of the method:
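Mock-infected confluent Vero monolayers exposed to compound for 48 h at 37 °C. Examined microscopically, with gross changes in cell staining, number or morphology scored. The cytotoxic dose is the level affecting 50% of the monolayer.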

Assay [3] relates to Vero. Put plainly: Antiherpes activity was measured in a plaque reduction assay in Vero cells, against HSV-2 strain 186. The assay is classed as functional. The following applies: Chlorocebus sabaeus, read-out: ID50 (the source's name). Summed up:
as §1

In ChEMBL document CHEMBL1124931, “Fluoro carbocyclic nucleosides: synthesis and antiviral activity of 2'- and 6'-fluoro carbocyclic pyrimidine nucleosides including carbocyclic 1-(2-deoxy-2-fluoro-beta-D-arabinofuranosyl)-5-methyluracil and carbocyclic 1-(2-deoxy-2-fluoro-beta-D-arabinofuranosyl)-5-iodouracil” (1990) one finds IC50 and Cytotoxicity data, which are given here for eleven molecules.

The structures appear in SMILES notation. Converted amounts (≈) assume the structure as drawn.

Regarding `O=c1[nH]c(=O)n([C@H]2C[C@H](O)[C@@H](CO)[C@@H]2F)cc1I`, the IC50 with Vero [1] and with Vero [3] was over 300 µg/mL each time. In the assay on Vero [2], this molecule came in with a Cytotoxicity of over 300 µg/mL.
Turning to `Nc1ccn([C@@H]2C[C@H](CO)[C@@H](O)[C@H]2F)c(=O)n1`, the IC50 in the assay with Vero [1] amounted to 18 µg/mL (≈ 74 µM); with Vero [3], 44 µg/mL (≈ 181 µM). In the assay with Vero [2], this molecule returned a Cytotoxicity of over 300 µg/mL.
For `O=c1[nH]c(=O)n([C@H]2C[C@H](O)[C@@H](CO)[C@H]2F)cc1I` the same measures were over 300 µg/mL, over 300 µg/mL and over 300 µg/mL.
Regarding `Nc1ccn([C@@H]2C[C@H](CO)[C@@H](O)[C@@H]2F)c(=O)n1`, the figures for the IC50 with Vero [1] and with Vero [3] were 13 µg/mL (≈ 53.4 µM) and 82 µg/mL (≈ 337 µM), respectively. The Cytotoxicity with Vero [2] was over 100 µg/mL.
For the molecule `O=c1[nH]c(=O)n([C@@H]2C[C@H](CO)[C@@H](O)C2)cc1I`, the IC50 is 0.07 µg/mL (≈ 0.199 µM) with Vero [1] and 97 µg/mL (≈ 275 µM) with Vero [3]. Moreover, the Cytotoxicity with Vero [2] was determined as 300 µg/mL.
The matching figures for `Cc1cn(C2CC(CO)C(O)C2F)c(=O)[nH]c1=O` (stereo not drawn): over 100 µg/mL, over 100 µg/mL and over 100 µg/mL.
The matching figures for `O=c1[nH]c(=O)n(C2CC(CO)C(O)C2F)cc1I` (stereo not drawn): 11 µg/mL (≈ 29.7 µM), over 100 µg/mL and over 100 µg/mL.
As for `Cc1cn(C2CC(CO)C(O)C2(F)F)c(=O)[nH]c1=O` (stereo not drawn), the IC50 with Vero [1] and in the assay with Vero [3] was over 100 µg/mL in each case. The molecule further registered a Cytotoxicity with Vero [2] of over 100 µg/mL.
On to `O=c1ccn(C2CC(O)C(CO)C2F)c(=O)[nH]1` (stereo not drawn), for which the IC50 in the assay on Vero [1] and in the assay on Vero [3] was over 300 µg/mL in each case. In the assay on Vero [2], the Cytotoxicity was over 300 µg/mL.
Consider `Cc1cn([C@@H]2O[C@H](CO)[C@@H](O)[C@@H]2F)c(=O)[nH]c1=O` [5-METHYL-2'-FLUOROARAURACIL], for which the IC50 in the assay on Vero [1] and with Vero [3] was 0.05 µg/mL (≈ 0.192 µM) in each case. In addition, in the assay on Vero [2], the Cytotoxicity is over 30 µg/mL.
Regarding `O=c1[nH]c(=O)n([C@H]2C[C@H](O)[C@@H](CO)O2)cc1I` [IDOXURIDINE], the IC50 in the assay with Vero [1] is 0.1 µg/mL (≈ 0.282 µM); in the assay with Vero [3] it was 0.9 µg/mL (≈ 2.54 µM). The Cytotoxicity in the assay with Vero [2] was over 30 µg/mL.
